For assay [1], the system named is SW480. Kind of assay: Antiproliferative activity against human SW480 cells assessed as cell viability using propidium iodide staining after 48 hrs. It is filed as functional, cell-based. The conditions noted are these: for IC50: SW480, 48 h. In outline:
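SW480 cells grown in RPMI with 10% FBS and 1% antibiotics; 30,000 cells/well seeded, treated after 24 h with compound in 0.1% DMSO (1 nM to 100 µM; 0.1% DMSO control). At 48 h adherent (trypsinized) plus detached cells stained with 1 µg/mL propidium iodide, counted by flow cytometry. IC50 from parametric regression of % viable cells vs control; triplicate wells, three experiments.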

The subject of assay [2] is SW480. Nature of the assay: Cell cycle arrest in human SW480 cells assessed as accumulation at G0/G1 phase at 30 uM after 48 hrs by flow cytometry. Format: functional. The method, boiled down:
(§1)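 SW480 cells treated 48 h at 30 µM in 0.1% DMSO medium. DNA content measured by propidium iodide flow cytometry. Cells gated as 2n G0/G1, S (2<n<4), 4n G2/M and >4n (polyploid). Data are means ± SD of a representative experiment among three independent.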

The subject of assay [3] is SW480. Nature of the assay: Cell cycle arrest in human SW480 cells assessed as accumulation at S phase at 30 uM after 48 hrs by flow cytometry. Format: functional. In outline: as §1
The subject of assay [4] is SW480. Nature of the assay: Cell cycle arrest in human SW480 cells assessed as 4n cells at 30 uM after 48 hrs by flow cytometry. It is filed as functional. In outline:
as §1

The subject of assay [5] is SW480. Nature of the assay: Cell cycle arrest in human SW480 cells assessed as >4n cells at 30 uM after 48 hrs by flow cytometry. It is filed as functional. In outline: as §1
Assay [6] has as its system SW480. Nature of the assay: Cell cycle arrest in human SW480 cells assessed as disturbance of diploid cells at 30 uM after 48 hrs by flow cytometry. Format: functional, cell-based. In outline:
as §1

The subject of assay [7] is SW480. Kind of assay: Cell cycle arrest in human SW480 cells assessed as polyploid cells generation at 30 uM after 48 hrs by flow cytometry. Format: functional, cell-based. In outline: as §1
Assay [8] deals with SW480. Kind of assay: Cell cycle arrest in human SW480 cells assessed as tetraploid cells generation at 30 uM after 48 hrs by flow cytometry. It is filed as functional, cell-based. The method, boiled down:
as §1

The subject of assay [9] is SW480. Nature of the assay: Cell cycle arrest in human SW480 cells assessed as accumulation of polyploid cells at 0.5 uM after 48 hrs by microscopic analysis. It is filed as functional, cell-based. In outline:
(§2)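 SW480 cells left untreated or exposed to 0.5 µM for 48 h. Actin was immunostained (Alexa 488) to show cell shape and nuclei were stained with Hoechst 33342. Fluorescence microscopy at 100x with identical settings; example of three independent experiments.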

The test system of assay [10] is SW480. Kind of assay: Cell cycle arrest in human SW480 cells assessed as increase of 4n and >4n cells at 0.2 uM after 48 hrs by flow cytometry. It is filed as functional, cell-based. In outline: (§3)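 SW480 cells treated for 48 h at 0.2, 0.5 or 1.0 µM. DNA content was read by propidium iodide staining and flow cytometry. Populations were gated as 2n G0/G1, S (2<n<4), 4n G2/M and >4n. Means ± SD of a representative experiment out of three.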

Assay [11] concerns SW480. Nature of the assay: Cell cycle arrest in human SW480 cells assessed as increase of 4n and >4n cells at 1 uM after 48 hrs by flow cytometry. Format: functional, cell-based. The method, boiled down: as §3
Assay [12] concerns SW480. Nature of the assay: Antiproliferative activity against human SW480 cells assessed as cell viability using propidium iodide staining. It is filed as functional, cell-based. The conditions noted are these: TDE = time-dependent effect. In outline:
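SW480 colon carcinoma cells grown in RPMI with 10% FBS and 1% antibiotics. 30,000 cells/well were seeded, then treated after 24 h in medium with 0.1% DMSO (vehicle control 0.1% DMSO) at 1 nM to 100 µM for 48 h. Adherent plus detached cells were stained with 1 µg/mL propidium iodide and counted by flow cytometry. IC50 came from parametric regression of % viable cells vs control. Triplicate wells, three experiments.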

In assay [13] the test system is SW480. Nature of the assay: Antiproliferative activity against human SW480 cells assessed as cell viability using propidium iodide staining at 0.2 uM after 72 hrs. Format: functional, cell-based. In outline: (§4)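 SW480 cells (RPMI, 10% FBS, 1% antibiotics) seeded at 30,000/well and treated 24 h later in 0.1% DMSO medium; 0.1% DMSO alone as control. After 24, 48 and 72 h, trypsinized adherent plus detached cells were labelled with 1 µg/mL propidium iodide and viable (PI-excluding) cells counted by flow cytometry. Triplicate wells; representative of three experiments, means ± SD.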

Assay [14] deals with SW480. Nature of the assay: Antiproliferative activity against human SW480 cells assessed as cell viability using propidium iodide staining at 0.5 uM after 72 hrs. Format: functional, cell-based. The method, boiled down: as §4
Assay [15] concerns SW480. Nature of the assay: Cell cycle arrest in human SW480 cells assessed as increase of 4n and >4n cells at 0.5 uM after 48 hrs by flow cytometry. Format: functional, cell-based. The method, boiled down: as §3
Assay [16] relates to SW480. Nature of the assay: Cell cycle arrest in human SW480 cells assessed as mitotic disturbances using Hoechst staining at 0.5 uM after 48 hrs by microscopic analysis. It is filed as functional, cell-based. In outline:
as §2

Assay [17] has as its system SW480. Nature of the assay: Cell cycle arrest in human SW480 cells assessed as cytokinesis cells at 0.5 uM after 48 hrs by microscopic analysis. It is filed as functional, cell-based. The method, boiled down: as §2
Assay [18] concerns SW480. Kind of assay: Antiproliferative activity against human SW480 cells assessed as cell viability using propidium iodide staining after 48 hrs. As to conditions: SW480, 48 h.

Experimental findings from ChEMBL document CHEMBL1177861, “Structural determinants of resveratrol for cell proliferation inhibition potency: experimental and docking studies of new analogs” (Eur J Med Chem, 2010) are described below.

Active and inactive are the calls of the source. The calls are words filed in the database; no cut-off is given here.

For the molecule `COc1cc(/C=C/c2cc(OC)cc(OC)c2O)cc(OC)c1`, the 50% inhibitory concentration (IC50) in the assay on SW480 [1] was 17 µM. In addition, the Activity with SW480 [2] was determined as 50%; in the assay on SW480 [3], 15%; with SW480 [4], 25%; in the assay with SW480 [5], 10%.
Turning to `COc1cc(/C=C\c2cc(OC)cc(OC)c2)cc(OC)c1`, the IC50 in the assay with SW480 [1] worked out at 13 µM. The outcome with SW480 [6], in the assay on SW480 [7] and in the assay with SW480 [8] was Active.
For `Oc1ccc(/C=C/c2cc(O)cc(O)c2)cc1` [RESVERATROL], in the assay with SW480 [1], the IC50 amounted to 20 µM.
Consider `COc1ccc(/C=C\c2cc(OC)cc(OC)c2O)cc1`, for which the IC50 with SW480 [1] is 18 µM. In addition, the outcome in the assay on SW480 [6], in the assay on SW480 [7] and in the assay with SW480 [8] was Active.
As to `COc1ccc(/C=C\c2cc(OC)cc(OC)c2)cc1` [8Z-3,4',5-TRIMETHOXYSTILBENE], the Activity entry with SW480 [1] is “Dose-dependent effect”; in the assay on SW480 [12], “tde”. The IC50 in the assay on SW480 [1] and in the assay on SW480 [18] was 0.3 µM each time. The outcome with SW480 [6], in the assay with SW480 [7], with SW480 [8], with SW480 [9], in the assay with SW480 [11] and in the assay with SW480 [15] was Active. Besides, the result with SW480 [16] and in the assay on SW480 [17] was Active. The result in the assay with SW480 [10], in the assay with SW480 [13] and in the assay with SW480 [14] was inactive.
For the molecule `COc1cc(/C=C\c2ccc(OC)c(OC)c2)cc(OC)c1` [(Z)-3,4,3',5'-TETRAMETHOXYSTILBENE], the IC50 in the assay on SW480 [1] is 9.5 µM. The result in the assay on SW480 [6], with SW480 [7] and with SW480 [8] was Active.
In the case of `COc1cc(/C=C\c2cc(OC)cc(OC)c2O)cc(OC)c1`, the IC50 with SW480 [1] was found to be 7 µM. Moreover, the result in the assay on SW480 [6], in the assay on SW480 [7] and in the assay on SW480 [8] was Active.
As to `COc1cc(/C=C/c2ccc(OC)c(OC)c2)c(O)c(OC)c1`, the IC50 in the assay with SW480 [1] came to 42 µM.
For the molecule `COc1cc(/C=C/c2cc(OC)cc(OC)c2)cc(OC)c1`, in the assay with SW480 [1], the IC50 came to 48 µM. Besides, the Activity with SW480 [2] is reported as 50%; in the assay with SW480 [3] it was 15%; in the assay on SW480 [4], 25%; with SW480 [5] it was 10%.
As to `COc1cc(/C=C\c2ccc(OC)c(OC)c2)c(O)c(OC)c1`, the IC50 in the assay on SW480 [1] was determined as 10 µM. Besides, the outcome in the assay with SW480 [6], with SW480 [7] and in the assay with SW480 [8] was Active.
With `COc1cc(/C=C/c2ccc(OC)c(OC)c2)cc(OC)c1` [(E)-3,4,3',5'-TETRAMETHOXYSTILBENE], the half-inhibitory concentration (IC50) with SW480 [1] is 100 µM. Moreover, the Activity in the assay on SW480 [2] stood at 50%; in the assay on SW480 [3], 15%; in the assay with SW480 [4], 25%; with SW480 [5] it was 10%.
Consider `COc1ccc(/C=C/c2cc(OC)cc(OC)c2O)cc1`, for which the IC50 in the assay on SW480 [1] was found to be 43 µM. For the same molecule, the outcome with SW480 [6], in the assay with SW480 [7] and in the assay with SW480 [8] was Active.
For `COc1ccc(/C=C/c2cc(OC)cc(OC)c2)cc1` [TRISMETHOXYRESVERATROL], in the assay on SW480 [1], the half-inhibitory concentration (IC50) was 54 µM. Also, the result in the assay on SW480 [6], with SW480 [7] and in the assay with SW480 [8] was Active.
In the case of `Oc1ccc(/C=C\c2cc(O)cc(O)c2)cc1` [CIS-RESVERATROL], the IC50 in the assay with SW480 [1] stood at 90 µM. The Activity with SW480 [2] is 50%; in the assay with SW480 [3], 15%; with SW480 [4], 25%; in the assay with SW480 [5], 10%.
